From ChEMBL document CHEMBL2146441, “2,6-Disubstituted imidazo[2,1-b][1,3,4]thiadiazoles: search for anticancer agents” (2012)

Assays:
Format in all cases: functional
OVCAR-3 = assay: Cytotoxicity against human OVCAR3 cells assessed as cell growth at 10^-8 M after 48 hrs by SRB assay; conditions: OVCAR-3, 48 h, read-out: Activity
[1] = Growth inhibition of human […] cells after 48 hrs by SRB assay
In short: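 Leukemia suspension lines grown in RPMI 1640 with 5% FBS, seeded at 5000–40,000 cells/well, and preincubated 24 h at 37 °C, 5% CO2. Compound, stocked in DMSO, given either once at 10^-5 M or at five 10-fold dilutions for 48 h. Settled cells fixed with 80% TCA (final 16%), stained with SRB, and read at 515 nm. GI50 calculated against time-zero and control growth.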

786-0 = assay: Cytotoxicity against human 786-0 cells assessed as cell growth at 10^-5 M after 48 hrs by SRB assay; conditions: 786-0, 48 h, read-out: Activity
In short: (§1)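 NCI-60 screen: lines kept in RPMI 1640 with 5% FBS, seeded at 5000–40,000 cells/well by doubling time, preincubated 24 h at 37 °C in 5% CO2. Time-zero plates TCA-fixed at drug addition. DMSO stocks diluted in medium, 48 h exposure. Fixation in cold TCA (final 10% adherent, 16% suspension), 0.4% SRB stain, solubilised in 10 mM Tris base, A515. Percent growth computed against control and time-zero.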

SF-539 [2] = assay: Cytotoxicity against human SF539 cells assessed as cell growth at 10^-4 M after 48 hrs by SRB assay; conditions: SF-539, 48 h, read-out: Activity
SK-MEL-28 [3] = assay: Cytotoxicity against human SK-MEL-28 cells assessed as cell growth at 10^-8 M after 48 hrs by SRB assay; conditions: SK-MEL-28, 48 h, read-out: Activity
A549 = assay: Cytotoxicity against human A549 cells assessed as cell growth at 10^-8 M after 48 hrs by SRB assay; conditions: A549, 48 h, read-out: Activity; in short: as §1
[4] = Cytotoxicity against human RPMI8266 cells assessed as cell growth at 10^-4 M after 48 hrs by SRB assay; conditions: RPMI8266, 48 h, read-out: Activity
SF-295 = assay: Cytotoxicity against human SF295 cells assessed as cell growth at 10^-5 M after 48 hrs by SRB assay; conditions: SF-295, 48 h, read-out: Activity
KM12 [5] = assay: Cytotoxicity against human KM12 cells assessed as cell growth at 10^-4 M after 48 hrs by SRB assay; conditions: KM12, 48 h, read-out: Activity
UACC-257 = assay: Cytotoxicity against human UACC257 cells assessed as cell growth at 10^-8 M after 48 hrs by SRB assay; conditions: UACC-257, 48 h, read-out: Activity
SNB-19 [6] = assay: Cytotoxicity against human SNB19 cells assessed as cell growth at 10^-7 M after 48 hrs by SRB assay; conditions: SNB-19, 48 h, read-out: Activity
SK-MEL-2 [7] = assay: Cytotoxicity against human SK-MEL-2 cells assessed as cell growth at 10^-7 M after 48 hrs by SRB assay; conditions: SK-MEL-2, 48 h, read-out: Activity
IGROV-1 = assay: Cytotoxicity against human IGROV1 cells assessed as cell growth at 10^-6 M after 48 hrs by SRB assay; conditions: IGROV-1, 48 h, read-out: Activity
In short: (§2)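 NCI-60 five-dose screen. Cells were grown in RPMI 1640 with 5% FBS and seeded at 5000–40,000 cells/well according to doubling time. They were pre-incubated 24 h at 37 °C in 5% CO₂, and time-zero (Tz) plates were TCA-fixed at drug addition. Five 10-fold dilutions of DMSO stock were applied for 48 h. Read-out was SRB staining, 515 nm absorbance, with percent growth calculated versus Tz and untreated control.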

SK-MEL-2 [8] = assay: Cytotoxicity against human SK-MEL-2 cells assessed as cell growth at 10^-4 M after 48 hrs by SRB assay; conditions: SK-MEL-2, 48 h, read-out: Activity
CCRF-CEM = assay: Cytotoxicity against human CCRF-CEM cells assessed as cell growth at 10^-7 M after 48 hrs by SRB assay; conditions: read-out: Activity; in short: as §1
MDA-MB-435 [9] = assay: Cytotoxicity against human MDA-MB-435 cells assessed as cell growth at 10^-7 M after 48 hrs by SRB assay; conditions: MDA-MB-435, 48 h, read-out: Activity
SNB-19 [10] = assay: Cytotoxicity against human SNB19 cells assessed as cell growth at 10^-5 M after 48 hrs by SRB assay; conditions: SNB-19, 48 h, read-out: Activity
NCI-H522 = assay: Growth inhibition of human NCI-H522 cells after 48 hrs by SRB assay; conditions: NCI-H522, 48 h; for CC50: read-out: LC50 (the source's name)
In short: (§3)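 Adherent NCI-60 lines grown in RPMI 1640 with 5% FBS, seeded at 5000–40,000 cells/well, and preincubated 24 h at 37 °C, 5% CO2. Compound, stocked in DMSO, given either once at 10^-5 M or at five 10-fold dilutions for 48 h. Cells fixed with cold TCA (final 10%), stained with 0.4% SRB, and read at 515 nm. GI50 taken as 50% reduction in net protein increase versus time-zero and control plates.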

SK-MEL-2 [11] = assay: Growth inhibition of human SK-MEL-2 cells after 48 hrs by SRB assay; conditions: SK-MEL-2, 48 h; for CC50: read-out: LC50 (the source's name); in short: as §3
HOP-92 [12] = assay: Growth inhibition of human HOP92 cells after 48 hrs by SRB assay; conditions: HOP-92, 48 h; for CC50: read-out: LC50 (the source's name); in short: as §3
TK-10 = assay: Cytotoxicity against human TK10 cells assessed as cell growth at 10^-7 M after 48 hrs by SRB assay; conditions: TK-10, 48 h, read-out: Activity
SF-539 [13] = assay: Cytotoxicity against human SF539 cells assessed as cell growth at 10^-7 M after 48 hrs by SRB assay; conditions: SF-539, 48 h, read-out: Activity
MDA-MB-435 [14] = assay: Growth inhibition of human MDA-MB-435 cells after 48 hrs by SRB assay; conditions: MDA-MB-435, 48 h; in short: as §3
SK-MEL-28 [15] = assay: Cytotoxicity against human SK-MEL-28 cells assessed as cell growth at 10^-6 M after 48 hrs by SRB assay; conditions: SK-MEL-28, 48 h, read-out: Activity
HCT-116 = assay: Cytotoxicity against human HCT116 cells assessed as cell growth at 10^-5 M after 48 hrs by SRB assay; conditions: HCT-116, 48 h, read-out: Activity; in short: as §2
KM12 [16] = assay: Cytotoxicity against human KM12 cells assessed as cell growth at 10^-5 M after 48 hrs by SRB assay; conditions: KM12, 48 h, read-out: Activity
HOP-92 [17] = assay: Cytotoxicity against human HOP92 cells assessed as cell growth at 10^-8 M after 48 hrs by SRB assay; conditions: HOP-92, 48 h, read-out: Activity; in short: as §2

Row | SMILES | growth at 0.01 µM (OVCAR-3) | GI50 [1] | LC50 [1] | TGI [1] | growth at 10 µM (786-0) | growth at 100 µM (SF-539 [2]) | growth at 0.01 µM (SK-MEL-28 [3]) | growth at 0.01 µM (A549) | growth at 100 µM [4] | growth at 10 µM (SF-295) | growth at 100 µM (KM12 [5]) | growth at 0.01 µM (UACC-257) | growth at 0.1 µM (SNB-19 [6]) | growth at 0.1 µM (SK-MEL-2 [7]) | growth at 1 µM (IGROV-1) | growth at 100 µM (SK-MEL-2 [8]) | growth at 0.1 µM (CCRF-CEM) | growth at 0.1 µM (MDA-MB-435 [9]) | growth at 10 µM (SNB-19 [10]) | GI50 (NCI-H522) | other results
1 | COc1ccc(-c2nn3cc(-c4ccc(O)cc4O)nc3s2)cc1 | 102% | 2.08 µM | > 100 µM | > 100 µM | -78% | -47% | 95% | 96% | 3% | 3% | 2% | 92% | 92% | 96% | 72% | -48% | 92% | 91% | 22% | 1.88 µM | TGI (NCI-H522): 11.2 µM; CC50 (NCI-H522): > 100 µM; GI50 (SK-MEL-2 [11]): 2.85 µM; TGI (SK-MEL-2 [11]): 14.2 µM; CC50 (SK-MEL-2 [11]): > 100 µM; GI50 (HOP-92 [12]): 0.231 µM; TGI (HOP-92 [12]): 2.68 µM; CC50 (HOP-92 [12]): > 100 µM; growth at 0.1 µM (TK-10): 105%; growth at 0.1 µM (SF-539 [13]): 101%; GI50 (MDA-MB-435 [14]): 2.61 µM; LC50 (MDA-MB-435 [14]): > 100 µM; TGI (MDA-MB-435 [14]): 18.6 µM; growth at 1 µM (SK-MEL-28 [15]): 73%; growth at 10 µM (HCT-116): -62%; growth at 10 µM (KM12 [16]): 21%; growth at 0.01 µM (HOP-92 [17]): 73%
2 | COc1ccc(-c2nn3cc(-c4cccc(N)c4)nc3s2)cc1 | 102% | 1.28 µM | > 100 µM | 26.7 µM | 23% | -68% | 95% | 106% | -8% | 24% | -48% | 100% | 90% | 93% | 72% | 38% | 89% | 88% | 54% | 1.63 µM | TGI (NCI-H522): 14 µM; CC50 (NCI-H522): 51.1 µM; GI50 (SK-MEL-2 [11]): 5.35 µM; TGI (SK-MEL-2 [11]): 31.9 µM; CC50 (SK-MEL-2 [11]): > 100 µM; GI50 (HOP-92 [12]): 0.114 µM; TGI (HOP-92 [12]): 0.989 µM; CC50 (HOP-92 [12]): 87.2 µM; growth at 0.1 µM (TK-10): 135%; growth at 0.1 µM (SF-539 [13]): 100%; GI50 (MDA-MB-435 [14]): 2.58 µM; LC50 (MDA-MB-435 [14]): 89.6 µM; TGI (MDA-MB-435 [14]): 14.8 µM; growth at 1 µM (SK-MEL-28 [15]): 80%; growth at 10 µM (HCT-116): 16%; growth at 10 µM (KM12 [16]): 37%; growth at 0.01 µM (HOP-92 [17]): 71%
